In ChEMBL document CHEMBL1139534, “Inhibition of herpes simplex virus thymidine kinases by 2-phenylamino-6-oxopurines and related compounds: structure-activity relationships and antiherpetic activity in vivo” (J Med Chem, 2005):

Key:
Mus musculus [1] = experiment: Effect on HSV-2 encephalitis in mice following intraperitoneal dosage at 100 mg/kg; expressed as mean day of death; assay type: functional
How it was run: (§1)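 Female BALB/c mice, 6 weeks old, groups of 10, anesthetized with ketamine/xylazine. Corneas lightly scratched, then 10⁶ PFU per eye applied in culture medium (HSV-1 McKrae or HSV-2 G, Vero-grown). Compound given ip as corn-oil suspension, 0.1 mL, twice daily for 5 days; vehicle controls. Mice alive at 30 days counted survivors; day of death recorded for the rest.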

Mus musculus [2] = experiment: Effect on ocular HSV-2 reactivation in mice following intraperitoneal dosage at 200 mg/kg; expressed as HSV-2 positive cultures/15 mice; assay type: functional, Eye
How it was run: (§2)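 Female BALB/c mice, 6 weeks old, ocularly infected with HSV-2 strain G (Vero-grown) to establish trigeminal latency. Groups of 15 received a single ip dose as a corn oil suspension, with a corn oil-only group. Thirty minutes later they were immersed in 43 °C water for 10 min as hyperthermic stress. Eyes were swabbed after 24 h for infectious virus, and virus-positive cultures were counted per group.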

Mus musculus [3] = experiment: Effect on HSV-1 encephalitis in mice following intraperitoneal dosage at 100 mg/kg; expressed as mean day of death; assay type: functional; how it was run: as §1
Mus musculus [4] = experiment: Effect on HSV-1 encephalitis in mice following intraperitoneal dosage at 100 mg/kg; expressed as number of survivors/10; assay type: functional; how it was run: as §1
Mus musculus [5] = experiment: Effect on HSV-2 encephalitis in mice following intraperitoneal dosage at 100 mg/kg; expressed as number of survivors/10; assay type: functional; how it was run: as §1
Thymidine kinase [6] = molecular target: T1, Thymidine kinase (Human herpesvirus 2, UniProt Q6L709); experiment: Inhibitory concentration against herpes simplex virus type 2 thymidine kinase; design: species or system Human alphaherpesvirus 2
T1 sequence (Q6L709 whole entry): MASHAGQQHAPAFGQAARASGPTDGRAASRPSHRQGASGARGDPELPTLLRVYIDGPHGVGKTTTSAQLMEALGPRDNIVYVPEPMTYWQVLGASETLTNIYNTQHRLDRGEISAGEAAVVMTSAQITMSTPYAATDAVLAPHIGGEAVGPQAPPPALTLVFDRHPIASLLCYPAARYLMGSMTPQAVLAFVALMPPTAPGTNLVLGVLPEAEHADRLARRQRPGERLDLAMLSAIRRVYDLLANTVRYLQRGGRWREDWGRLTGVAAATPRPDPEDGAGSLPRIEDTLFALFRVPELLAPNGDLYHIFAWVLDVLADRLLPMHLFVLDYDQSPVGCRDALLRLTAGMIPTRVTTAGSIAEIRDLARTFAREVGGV
How it was run: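 Recombinant His-tagged HSV-2 TK expressed in E. coli, Ni-NTA purified. Products captured on DEAE paper and counted by scintillation. Inhibitor diluted from DMSO stocks, at least five concentrations in duplicate; IC50 is the concentration halving activity.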

Thymidine kinase [7] = molecular target: T2, Thymidine kinase (Human herpesvirus 1 (strain SC16) (HHV-1) (Human herpes simplex virus1), UniProt P06479); experiment: Inhibitory concentration against herpes simplex virus type 1 thymidine kinase
T2 sequence (P06479 whole entry): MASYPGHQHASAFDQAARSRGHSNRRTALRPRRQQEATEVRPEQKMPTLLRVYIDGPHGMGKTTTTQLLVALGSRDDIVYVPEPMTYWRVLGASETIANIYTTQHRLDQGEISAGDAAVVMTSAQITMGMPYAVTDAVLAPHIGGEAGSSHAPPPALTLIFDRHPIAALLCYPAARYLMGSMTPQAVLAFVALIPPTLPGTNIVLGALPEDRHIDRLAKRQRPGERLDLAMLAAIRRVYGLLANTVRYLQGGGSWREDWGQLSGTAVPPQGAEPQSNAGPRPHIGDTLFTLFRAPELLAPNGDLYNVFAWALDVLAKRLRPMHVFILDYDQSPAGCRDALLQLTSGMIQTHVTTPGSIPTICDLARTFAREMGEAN

Mus musculus [8] = experiment: Effect on HSV-1 encephalitis in mice following intraperitoneal dosage at 400 mg/kg; expressed as number of survivors/10; assay type: functional; how it was run: as §1
Mus musculus [9] = experiment: Effect on HSV-2 encephalitis in mice following intraperitoneal dosage at 400 mg/kg; expressed as mean day of death; assay type: functional; how it was run: as §1
Mus musculus [10] = experiment: Effect on HSV-1 encephalitis in mice following intraperitoneal dosage at 200 mg/kg; expressed as number of survivors/10; assay type: functional; how it was run: as §1
Mus musculus [11] = experiment: Effect on HSV-2 encephalitis in mice following intraperitoneal dosage at 400 mg/kg; expressed as number of survivors/10; assay type: functional; how it was run: as §1
Mus musculus [12] = experiment: Effect on HSV-1 encephalitis in mice following intraperitoneal dosage at 200 mg/kg; expressed as mean day of death; assay type: functional; how it was run: as §1
Mus musculus [13] = experiment: Effect on HSV-2 encephalitis in mice following intraperitoneal dosage at 200 mg/kg; expressed as number of survivors/10; assay type: functional; how it was run: as §1
Mus musculus [14] = experiment: Effect on HSV-1 encephalitis in mice following intraperitoneal dosage at 400 mg/kg; expressed as mean day of death; assay type: functional; how it was run: as §1
Mus musculus [15] = experiment: Effect on HSV-2 encephalitis in mice following intraperitoneal dosage at 200 mg/kg; expressed as mean day of death; assay type: functional; how it was run: as §1
Mus musculus [16] = experiment: Effect ocular HSV-2 reactivation in mice following intraperitoneal dosage at 200 mg/kg; expressed as HSV-2 positive cultures/15 mice; assay type: functional, Eye; how it was run: as §2
Thymidine kinase [17] = molecular target: T1, Thymidine kinase; experiment: Binding affinity for herpes simplex virus type 2 thymidine kinase; design: species or system Human alphaherpesvirus 2
How it was run: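 His-tagged recombinant HSV-2 TK, expressed in E. coli DH5α and purified on Ni-NTA. Incubated 15 min at 37 °C in 30 mM HEPES-K+ pH 7.5, 6 mM MgCl2, 6 mM ATP, 0.5 mM DTT, with several [3H-methyl]TdR concentrations and inhibitor diluted from DMSO stocks. Phosphorylated product retained on DEAE paper disks and counted by scintillation. Ki taken from double-reciprocal (Lineweaver-Burk) plots.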

Thymidine kinase [18] = molecular target: T2, Thymidine kinase; experiment: Binding affinity for herpes simplex virus type 1 thymidine kinase

Compound | IC50 (Thymidine kinase [6]) | IC50 (Thymidine kinase [7]) | also measured
Nc1nc2c(ncn2COCCO)c(=O)[nH]1 [ACYCLOVIR] |  |  | Activity (Mus musculus [1]): 17.2; Activity (Mus musculus [2]): 10; Activity (Mus musculus [3]): 13; Activity (Mus musculus [4]): 7; Activity (Mus musculus [5]): 6
Oc1nc(Nc2ccccc2)nc2c1ncn2CCCCN1CCC(O)(c2ccc(Cl)c(C(F)(F)F)c2)CC1 | 0.2 µM | 2 µM | 
Oc1nc(Nc2ccccc2)nc2c1ncn2CCCCN1CCCC(O)C1 (stereo not given) | 0.31 µM | 5.7 µM | 
O=c1[nH]c(Nc2ccccc2)nc2c1ncn2CCO |  | 4.4 µM | 
CCN(CC)CCCCn1cnc2c(O)nc(Nc3ccccc3)nc21 | 0.23 µM | 4.5 µM | 
O=C(O)P(=O)(O)O [FOSCARNET] |  |  | Activity (Mus musculus [8]): 7; Activity (Mus musculus [1]): 15.2; Activity (Mus musculus [9]): 18.5; Activity (Mus musculus [10]): 5; Activity (Mus musculus [2]): 7; Activity (Mus musculus [11]): 6; Activity (Mus musculus [12]): 10.4; Activity (Mus musculus [3]): 9.2; Activity (Mus musculus [4]): 1; Activity (Mus musculus [13]): 4; Activity (Mus musculus [14]): 12.3; Activity (Mus musculus [15]): 17.8; Activity (Mus musculus [5]): 0
CC1CN(CCCCn2cnc3c(O)nc(Nc4ccccc4)nc32)CC(C)N1 (stereo not given) | 0.8 µM | 7.1 µM | 
Oc1nc(Nc2ccccc2)nc2c1ncn2CCCCN1CCCCC1c1ccccc1 (stereo not given) | 0.09 µM | 0.55 µM | 
CN(C)CCCCn1cnc2c(O)nc(Nc3ccccc3)nc21 | 0.62 µM | 3.6 µM | 
COC1CCCN(CCCCn2cnc3c(O)nc(Nc4ccccc4)nc32)C1 (stereo not given) | 0.15 µM | 2.5 µM | 
CCN(C)CCCCn1cnc2c(O)nc(Nc3ccccc3)nc21 | 0.38 µM | 4.7 µM | 
OCCCCn1cnc2c(O)nc(Sc3ccccc3)nc21 | 2 µM | 0.5 µM | Activity (Mus musculus [16]): 10
Oc1nc(Nc2ccccc2)nc2c1ncn2CCCCN1CCC(N2CCCCC2)CC1 | 1 µM | 16.5 µM | 
O=c1[nH]c(Nc2ccccc2)nc2c1ncn2CCCCO |  |  | Activity (Mus musculus [8]): 9; Activity (Mus musculus [1]): 15.7; Activity (Mus musculus [10]): 6; Activity (Mus musculus [2]): 4; Activity (Mus musculus [11]): 10; Activity (Mus musculus [12]): 11.8; Activity (Mus musculus [3]): 9.5; Activity (Mus musculus [4]): 3; Activity (Mus musculus [13]): 9; Activity (Mus musculus [14]): 11; Activity (Mus musculus [15]): 18; Activity (Mus musculus [5]): 4
COCCCCn1cnc2c(=O)[nH]c(Nc3ccccc3)nc21 | 14 µM | 12 µM | 
Cl.Cl.Oc1nc(Nc2ccccc2)nc2c1ncn2CCCCN1CCCCC1 | 0.22 µM | 1.6 µM | Activity (Mus musculus [1]): 15.2; Activity (Mus musculus [2]): 11; Activity (Mus musculus [5]): 0

Compound | IC50 (Thymidine kinase [6]) | IC50 (Thymidine kinase [7]) | also measured
Oc1nc(Nc2ccccc2)nc2c1ncn2CCCCN1CCCc2ccccc21 | 0.047 µM | 0.35 µM | 
Cl.Cl.Oc1nc(Nc2ccccc2)nc2c1ncn2CCCCN1CCCC2CCCCC21 (stereo not given) | 0.013 µM | 0.15 µM | Activity (Mus musculus [2]): 10; Ki (Thymidine kinase [17]): 0.005 µM; Activity (Mus musculus [13]): 0; Activity (Mus musculus [15]): 15.4; Ki (Thymidine kinase [18]): 0.03 µM
COC1CCN(CCCCn2cnc3c(O)nc(Nc4ccccc4)nc32)CC1 | 0.14 µM | 2.3 µM | 
CN(c1ccccc1)c1nc2c(ncn2CCCCO)c(=O)[nH]1 | 37 µM | 16 µM | 
OCCCn1cnc2c(O)nc(Nc3ccccc3)nc21 | 1.5 µM | 2 µM | Activity (Mus musculus [1]): 10.7; Activity (Mus musculus [2]): 9; Activity (Mus musculus [3]): 9.7; Activity (Mus musculus [4]): 1; Activity (Mus musculus [5]): 0
OCCC1CCCCN1CCCCn1cnc2c(O)nc(Nc3ccccc3)nc21 (stereo not given) | 0.065 µM | 0.77 µM | 
Oc1nc(Nc2ccccc2)nc2c1ncn2CCCCN1CCCC1CN1CCCCC1 (stereo not given) | 0.13 µM | 1 µM | 
N#CC1(c2ccccc2)CCN(CCCCn2cnc3c(O)nc(Nc4ccccc4)nc32)CC1 | 0.22 µM | 0.41 µM | 
OCCCCCn1cnc2c(O)nc(Nc3ccccc3)nc21 | 54 µM | 15 µM | Activity (Mus musculus [1]): 11.2; Activity (Mus musculus [2]): 8; Activity (Mus musculus [3]): 10.7; Activity (Mus musculus [4]): 0; Activity (Mus musculus [5]): 1
O=c1[nH]c(Oc2ccccc2)nc2c1ncn2CCCCO | 9 µM | 0.75 µM | 
Oc1nc(Nc2ccccc2)nc2c1ncn2CCCCN1CCC(O)CC1 | 0.71 µM | 8.2 µM | 
C=CCN(CC=C)CCCCn1cnc2c(O)nc(Nc3ccccc3)nc21 | 0.42 µM | 2.1 µM | 
OCCN(CCO)CCCCn1cnc2c(O)nc(Nc3ccccc3)nc21 | 0.34 µM | 5.2 µM | 
O=C(O)CCCn1cnc2c(O)nc(Nc3ccccc3)nc21 | 0.7 µM | 1 µM | Activity (Mus musculus [2]): 11
Nc1nc2c(ncn2CCCCO)c(=O)[nH]1 | 160 µM | 60 µM | 
